In ChEMBL document CHEMBL1124786, “Potent, low molecular weight renin inhibitors containing a C-terminal heterocycle: hydrogen bonding at the active site” (J Med Chem, 1990):
pIC50: −log10 of the molar value.

Tests used:
[1] = target: T1, Renin (Homo sapiens, UniProt P00797); experiment: In vitro inhibition of purified human renal renin.
T1 sequence (P00797 whole entry): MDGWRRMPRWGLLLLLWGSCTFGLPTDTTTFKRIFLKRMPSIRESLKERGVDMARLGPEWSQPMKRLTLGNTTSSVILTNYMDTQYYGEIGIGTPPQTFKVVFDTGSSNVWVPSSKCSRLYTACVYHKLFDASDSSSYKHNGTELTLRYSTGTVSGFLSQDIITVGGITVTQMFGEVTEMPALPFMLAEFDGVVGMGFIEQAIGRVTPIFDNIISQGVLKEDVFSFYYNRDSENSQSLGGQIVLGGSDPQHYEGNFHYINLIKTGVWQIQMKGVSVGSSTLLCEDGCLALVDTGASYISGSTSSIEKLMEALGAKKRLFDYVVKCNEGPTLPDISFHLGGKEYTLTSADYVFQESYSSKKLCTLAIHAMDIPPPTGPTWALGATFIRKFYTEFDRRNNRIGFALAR
In short: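 The enzyme was human renal renin, purified and tested at pH 6.0. The read-out is IC50 in nM.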

[2] = target: T1, Renin; experiment: In vitro inhibition of human plasma renin.; type: cell-free
In short: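 Renin activity was measured in human plasma at pH 7.4, and the result is reported as IC50 in nM.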

[3] = target: T2, Cathepsin D (Bos taurus) (UniProt P80209); experiment: Percent inhibition against bovine Cathepsin D at a concentration of 1 x 10 e-5 M and pH 3
T2 sequence (whole entry): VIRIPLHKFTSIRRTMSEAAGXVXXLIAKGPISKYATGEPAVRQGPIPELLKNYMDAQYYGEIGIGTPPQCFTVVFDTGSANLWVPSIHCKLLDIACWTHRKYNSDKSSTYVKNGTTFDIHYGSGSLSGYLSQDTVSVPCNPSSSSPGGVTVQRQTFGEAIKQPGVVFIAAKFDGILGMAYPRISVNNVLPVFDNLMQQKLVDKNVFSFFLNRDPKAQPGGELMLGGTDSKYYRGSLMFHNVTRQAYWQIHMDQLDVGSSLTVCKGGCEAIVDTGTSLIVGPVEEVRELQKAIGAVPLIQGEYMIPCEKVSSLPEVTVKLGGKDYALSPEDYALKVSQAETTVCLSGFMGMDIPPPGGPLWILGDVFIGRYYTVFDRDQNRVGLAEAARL

[4] = target: Pepsin A (Sus scrofa) (UniProt P00791); experiment: Percent inhibition against porcine pepsin at a concentration of 1 x 10 e-5 M and pH 2
[5] = target: T2, Cathepsin D (Bos taurus); experiment: Percent inhibition against bovine cathepsin D at a concentration of 1 x 10 e-5 M and pH 3

Sequence of Pepsin A (Sus scrofa) (P00791 60-385 limits assumed): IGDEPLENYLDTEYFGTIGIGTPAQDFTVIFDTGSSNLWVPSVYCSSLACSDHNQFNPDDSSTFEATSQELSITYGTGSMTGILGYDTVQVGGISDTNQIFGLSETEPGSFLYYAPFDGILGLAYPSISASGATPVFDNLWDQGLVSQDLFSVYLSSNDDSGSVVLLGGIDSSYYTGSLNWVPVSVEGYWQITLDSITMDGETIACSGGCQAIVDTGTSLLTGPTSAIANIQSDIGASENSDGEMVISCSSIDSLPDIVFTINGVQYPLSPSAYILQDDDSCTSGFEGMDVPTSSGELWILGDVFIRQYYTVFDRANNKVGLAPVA

SMILES | pIC50 [1] | pIC50 [2] | inhibition [3] [%] | inhibition [4] [%] | inhibition [5] [%]
C=C1C[C@@H]([C@H](O)[C@H](CC2CCCCC2)NC(=O)[C@H](Cc2c[nH]cn2)NC(=O)[C@H](Cc2ccccc2)NC(=O)OC(C)(C)C)OC1=O | 9.15 | 7.68 | – | – | –
CC(C)(C)OC(=O)N[C@@H](Cc1ccccc1)C(=O)N[C@@H](Cc1cnc[nH]1)C(=O)N[C@@H](CC1CCCCC1)[C@@H](O)[C@@H]1CC(C)(C)C(=O)O1 | 9.05 | 8.55 | – | – | –
CC(C)(C)OC(=O)N[C@@H](Cc1ccccc1)C(=O)N[C@@H](Cc1cnc[nH]1)C(=O)N[C@@H](CC1CCCCC1)[C@@H](O)[C@@H](O)CNC=O | 8.10 | 7.20 | – | – | –
CC(C)(C)OC(=O)N[C@@H](Cc1ccccc1)C(=O)N[C@@H](Cc1cnc[nH]1)C(=O)N[C@@H](CC1CCCCC1)[C@@H](O)[C@@H](O)CN=[N+]=[N-] | – | 8.05 | – | – | –
CCN1C[C@@H]([C@H](O)[C@H](CC2CCCCC2)NC(=O)[C@H](Cc2cnc[nH]2)NC(=O)[C@H](Cc2ccccc2)NC(=O)OC(C)(C)C)NS1(=O)=O | 8.85 | 7.89 | – | – | –
CC(C)(C)OC(=O)N[C@@H](Cc1ccccc1)C(=O)N[C@@H](Cc1c[nH]cn1)C(=O)N[C@@H](CC1CCCCC1)[C@@H](O)[C@@H]1CCNC(=O)O1 | 8.51 | 7.54 | – | – | –
CCN1C[C@@H]([C@H](O)[C@H](CC2CCCCC2)NC(=O)[C@H](Cc2cnc[nH]2)NC(=O)[C@H](Cc2ccccc2)NC(=O)OC(C)(C)C)NC1=O | 8.92 | 7.96 | – | – | –
CC(C)N1C[C@@H]([C@H](O)[C@H](CC2CCCCC2)NC(=O)[C@H](Cc2cnc[nH]2)NC(=O)[C@H](Cc2ccccc2)NC(=O)OC(C)(C)C)OC1=O | 9.08 | 8.09 | – | – | –
CC(C)(C)OC(=O)N[C@@H](Cc1ccccc1)C(=O)N[C@@H](Cc1c[nH]cn1)C(=O)N[C@@H](CC1CCCCC1)[C@@H](O)[C@@H](O)CN=[N+]=[N-] | – | – | 0 | 0 | –
CCCN1C[C@@H]([C@H](O)[C@H](CC2CCCCC2)NC(=O)[C@H](Cc2cnc[nH]2)NC(=O)[C@H](Cc2ccccc2)NC(=O)OC(C)(C)C)OC1=O | 9.00 | 7.92 | – | – | –
CN1C[C@@H]([C@H](O)[C@H](CC2CCCCC2)NC(=O)[C@H](Cc2c[nH]cn2)NC(=O)[C@H](Cc2ccccc2)NC(=O)OC(C)(C)C)OC1=O | 8.85 | 8.06 | – | – | –
CON1C[C@@H]([C@H](O)[C@H](CC2CCCCC2)NC(=O)[C@H](Cc2cnc[nH]2)NC(=O)[C@H](Cc2ccccc2)NC(=O)OC(C)(C)C)OC1=O | 9.05 | 8.04 | – | – | –
CON1CC([C@H](O)[C@@H](CC2CCCCC2)NC(=O)[C@H](Cc2c[nH]cn2)NC(=O)[C@H](Cc2ccccc2)NC(=O)OC(C)(C)C)OC1=O (single isomer, unassigned) | 7.37 | – | – | – | –
CC(C)CN1C[C@@H]([C@H](O)[C@H](CC2CCCCC2)NC(=O)[C@H](Cc2cnc[nH]2)NC(=O)[C@H](Cc2ccccc2)NC(=O)OC(C)(C)C)OC1=O | 8.52 | 7.68 | – | – | –
CC(C)C[C@H](O)[C@H](O)[C@H](CC1CCCCC1)NC(=O)[C@H](Cc1c[nH]cn1)NC(=O)[C@H](Cc1ccccc1)NC(=O)OC(C)(C)C | – | – | 0 | 0 | –
CCN1C[C@@H]([C@H](O)[C@H](CC2CCCCC2)NC(=O)[C@H](Cc2cnc[nH]2)NC(=O)[C@H](Cc2ccccc2)NC(=O)OC(C)(C)C)OC1=O | 9.20 | 8.55 | – | – | –
CC(C)ON1C[C@@H]([C@H](O)[C@H](CC2CCCCC2)NC(=O)[C@H](Cc2c[nH]cn2)NC(=O)[C@H](Cc2ccccc2)NC(=O)OC(C)(C)C)OC1=O | 8.85 | 7.59 | – | – | –
CCN1C[C@@H]([C@H](O)[C@H](CC2CCCCC2)NC(=O)[C@H](Cc2c[nH]cn2)NC(=O)[C@H](Cc2ccccc2)NC(=O)OC(C)(C)C)OC1=O | – | – | – | 0 | 21
CC(C)(C)OC(=O)N[C@@H](Cc1ccccc1)C(=O)N[C@@H](Cc1cnc[nH]1)C(=O)N[C@@H](CC1CCCCC1)[C@@H](O)[C@@H]1CNC(=O)O1 | 8.33 | 7.60 | – | – | –
C[C@@H]1CO[C@H]([C@H](O)[C@H](CC2CCCCC2)NC(=O)[C@H](Cc2c[nH]cn2)NC(=O)[C@H](Cc2ccccc2)NC(=O)OC(C)(C)C)C1 | 8.92 | 8.52 | 9 | 2 | –
CC(C)(C)OC(=O)N[C@@H](Cc1ccccc1)C(=O)N[C@@H](Cc1c[nH]cn1)C(=O)N[C@@H](CC1CCCCC1)[C@@H](O)[C@@H]1CN(CCO)C(=O)O1 | 9.15 | 8.13 | – | – | –
CCON1C[C@@H]([C@H](O)[C@H](CC2CCCCC2)NC(=O)[C@H](Cc2cnc[nH]2)NC(=O)[C@H](Cc2ccccc2)NC(=O)OC(C)(C)C)OC1=O | 8.89 | 7.77 | – | – | –
C[C@H]1C[C@@H]([C@H](O)[C@H](CC2CCCCC2)NC(=O)[C@H](Cc2c[nH]cn2)NC(=O)[C@H](Cc2ccccc2)NC(=O)OC(C)(C)C)OC1=O | 9.49 | 8.64 | – | – | –
CON1C[C@@H]([C@H](O)[C@H](CC2CCCCC2)NC(=O)[C@H](Cc2c[nH]cn2)NC(=O)[C@H](Cc2ccccc2)NC(=O)OC(C)(C)C)OC1=O | – | – | – | 0 | 0
